ChEMBL document CHEMBL1131471, “N-[trans-2-[[2'-(acetylamino)cyclohexyl]oxy]acetyl]-L-alanyl-D-glutamic acid: a novel immunologically active carbocyclic muramyl dipeptide analogue” (1998)

Experiments:
Mus musculus [1] = experiment: Compound was tested for its ability to enhance nonspecific resistance to expt. fungal infection in mice immunosuppressed with cyclophosphamide and infected with candida albicans at 3x10 mg/kg/day; survival increase = 0/6; type: functional
In short: (§1)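 Groups of 10 mice in a controlled room. Test substance or vehicle (distilled water) was given ip on days 1, 3 and 5. Cyclophosphamide 30 mg/kg po was given on days 2, 4 and 6. One hour after the last cyclophosphamide dose, mice were challenged with C. albicans at a level set for 70–90% mortality within 10 days in vehicle controls. Survival over 10 days was scored as (treated − CP-only survivors)/(unsuppressed control − CP-only survivors).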

Mus musculus [2] = experiment: Compound was tested for its ability to enhance nonspecific resistance to expt. fungal infection in mice immunosuppressed with cyclophosphamide and infected with candida albicans at 3x 0.1 mg/kg/day; survival increase = 0/6; type: functional; in short: as §1
Mus musculus [3] = experiment: Compound was tested for its ability to enhance nonspecific resistance to expt. fungal infection in mice immunosuppressed with cyclophosphamide and infected with candida albicans at 3x1 mg/kg/day; survival increase = 1/6; type: functional; in short: as §1
Mus musculus [4] = experiment: Compound was tested for its ability to enhance nonspecific resistance to expt. fungal infection in mice immunosuppressed with cyclophosphamide and infected with candida albicans at 3x100 mg/kg/day; survival increase = 0/6; type: functional; in short: as §1
Mus musculus [5] = experiment: Compound was tested for its ability to enhance nonspecific resistance to expt. fungal infection in mice immunosuppressed with cyclophosphamide and infected with candida albicans at 3x10 mg/kg/day; survival increase = 2/6; type: functional; in short: as §1
Mus musculus [6] = experiment: Compound was tested for its ability to enhance nonspecific resistance to expt. fungal infection in mice immunosuppressed with cyclophosphamide and infected with candida albicans at 3x100 mg/kg/day; survival increase = 2/6; type: functional; in short: as §1
Mus musculus [7] = experiment: Compound was tested for its ability to enhance nonspecific resistance to expt. fungal infection in mice immunosuppressed with cyclophosphamide and infected with candida albicans at 3x 0.1 mg/kg/day;survival increase = 0/6; type: functional; in short: as §1
Mus musculus [8] = experiment: Compound was tested for its ability to enhance nonspecific resistance to expt. fungal infection in mice immunosuppressed with cyclophosphamide and infected with candida albicans at 3x100 mg/kg/day; survival increase = 1/6; type: functional; in short: as §1
Mus musculus [9] = experiment: Compound was tested for its ability to enhance nonspecific resistance to expt. fungal infection in mice immunosuppressed with cyclophosphamide and infected with candida albicans at 3x1 mg/kg/day; survival increase = 0/6; type: functional; in short: as §1
Mus musculus [10] = species: Mus musculus; experiment: Compound was tested for immunomodulatory effect on macrophage activation with costimulation with PMA measured as UV absorption difference with test sample at 0.25 microg daily dose and blank/mg of cell protein in mouse; type: functional
In short: (§2)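 Female HAN–NmRi mice got thioglycolate ip plus the dose ip (0.5 mL) daily for 3 days and were killed on day 4. Peritoneal cells were washed out, erythrocytes lysed hypo-osmotically, and cells plated at 1.5 × 10^6/mL. They adhered for 2 h and nonadherent cells were rinsed off. Macrophages were given 160 μM ferricytochrome c in HBSS, with or without 200 nM PMA; the blank added 340 U/mL SOD. After 90 min at 37 °C, absorbance was read at […].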

Mus musculus [11] = species: Mus musculus; experiment: Compound was tested for immunomodulatory effect on macrophage activation with costimulation with PMA measured as UV absorption difference with test sample at 2.5 microg daily dose and blank/mg of cell protein in mouse; type: functional; in short: as §2
Mus musculus [12] = species: Mus musculus; experiment: Compound was tested for immunomodulatory effect on macrophage activation with costimulation with PMA measured as UV absorption difference with test sample at 25 microg daily dose and blank/mg of cell protein in mouse; type: functional; in short: as §2
Mus musculus [13] = species: Mus musculus; experiment: Compound was tested for immunomodulatory effect on macrophage activation without costimulation with PMA measured as UV absorption difference with test sample at 0.25 microg daily dose and blank/mg of cell protein in mouse; type: functional; in short: as §2
Mus musculus [14] = species: Mus musculus; experiment: Compound was tested for immunomodulatory effect on macrophage activation without costimulation with PMA measured as UV absorption difference with test sample at 2.5 microg daily dose and blank/mg of cell protein in mouse; type: functional; in short: as §2
Mus musculus [15] = species: Mus musculus; experiment: Compound was tested for immunomodulatory effect on macrophage activation without costimulation with PMA measured as UV absorption difference with test sample at 25 microg daily dose and blank/mg of cell protein in mouse; type: functional; in short: as §2
Mus musculus [16] = species: Mus musculus; experiment: Compound was tested for blast transformation ability of lymphocytes, stimulated in vitro with Concanavalin A expressed as amount of [3H]-thymidine incorporated in lymphocyte DNA at 0.25 microg daily dose in mouse; type: functional
In short: (§3)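 Female HAN–NmRi mice (3–4 weeks, 17–20 g) got 1 mL thioglycolate ip, then the dose in 0.5 mL ip one hour later, repeated on days 2 and 3. On day 4, spleen lymphocytes were taken at 1 × 10^6/mL in RPMI 1640 with 10% FCS and stimulated with Con A at 16, 8 or 4 μg/mL for 2 days at 37 °C, 5% CO2. [3H]thymidine was then added for 16 h and counted by β-counter. Results are cpm, n = 5.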

Mus musculus [17] = species: Mus musculus; experiment: Compound was tested for blast transformation ability of lymphocytes, stimulated in vitro with Concanavalin A expressed as amount of [3H]thymidine incorporated in lymphocyte DNA at 2.5 microg daily dose in mouse; type: functional; in short: as §3
Mus musculus [18] = species: Mus musculus; experiment: Compound was tested for blast transformation ability of lymphocytes, stimulated in vitro with Concanavalin A expressed as amount of [3H]thymidine incorporated in lymphocyte DNA at 25 microg daily dose in mouse; type: functional; in short: as §3
Mus musculus [19] = species: Mus musculus; experiment: Compound was tested for its effect on number of B-cells at 0.25 microg daily dose in mouse; type: functional, B-cell
In short: (§4)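 Female HAN–NmRi mice (3–4 weeks) got thioglycolate ip and the dose ip in 0.5 mL on days 1–3, and spleens were taken on day 4. B cells were stained with FITC goat anti-mouse IgG. T cells were stained with rat anti-Thy-1 and then FITC goat anti-rat Ig. Cells were counted by fluorescence microscopy and reported in millions as mean ± SEM with p values.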

Mus musculus [20] = species: Mus musculus; experiment: Compound was tested for its effect on number of B-cells at 2.5 microg daily dose in mouse; type: functional, B-cell; in short: as §4
Mus musculus [21] = species: Mus musculus; experiment: Compound was tested for its effect on number of B-cells at 25 microg daily dose in mouse; type: functional, B-cell; in short: as §4
Mus musculus [22] = species: Mus musculus; experiment: Compound was tested for its effect on number of T cells at 0.25 microg daily dose in mouse; type: functional, T-cell; in short: as §4
Mus musculus [23] = species: Mus musculus; experiment: Compound was tested for its effect on number of T cells at 2.5 microg daily dose in mouse; type: functional, T-cell; in short: as §4
Mus musculus [24] = species: Mus musculus; experiment: Compound was tested for its effect on number of T cells at 25 microg daily dose in mouse; type: functional, T-cell; in short: as §4
Mus musculus [25] = species: Mus musculus; experiment: Compound was tested for its effect on number of peritoneal macrophages at 0.25 microg daily dose in mouse; type: functional
In short: (§5)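 Female HAN–NmRi mice got thioglycolate ip and the dose ip (0.5 mL) daily for 3 days. On day 4, peritoneal cells were washed out with ice-cold RPMI 1640. Macrophages were counted with trypan blue in a Neubauer chamber, excluding contaminating cells by morphology, and reported in millions as mean ± SEM.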

Mus musculus [26] = species: Mus musculus; experiment: Compound was tested for its effect on number of peritoneal macrophages at 2.5 microg daily dose in mouse; type: functional; in short: as §5
Mus musculus [27] = species: Mus musculus; experiment: Compound was tested for its effect on number of peritoneal macrophages at 25 microg daily dose in mouse; type: functional; in short: as §5
Mus musculus [28] = species: Mus musculus; experiment: Compound was tested for its effect on number of total spleen cells at 0.25 microg daily dose in mouse; type: functional; in short: as §4
Mus musculus [29] = species: Mus musculus; experiment: Compound was tested for its effect on number of total spleen cells at 2.5 microg daily dose in mouse; type: functional; in short: as §4
Mus musculus [30] = species: Mus musculus; experiment: Compound was tested for its effect on number of total spleen cells at 25 microg daily dose in mouse; type: functional; in short: as §4
Mus musculus [31] = experiment: Compound was tested for its ability to enhance nonspecific resistance to expt. fungal infection in mice immunosuppressed with cyclophosphamide and infected with candida albicans at 3x10 mg/kg/day; survival increase = 1/6; type: functional; in short: as §1
Mus musculus [32] = experiment: Compound was tested for its ability to enhance nonspecific resistance to expt. fungal infection in mice immunosuppressed with cyclophosphamide and infected with candida albicans at 3x30 mg/kg/day; survival increase = 1/6; type: functional; in short: as §1
Mus musculus [33] = experiment: Compound was tested for its ability to enhance nonspecific resistance to expt. fungal infection in mice immunosuppressed with cyclophosphamide and infected with candida albicans at 3x 0.1 mg/kg/day; survival increase = 2/6; type: functional; in short: as §1
Mus musculus [34] = experiment: Compound was tested for its ability to enhance nonspecific resistance to expt. fungal infection in mice immunosuppressed with cyclophosphamide and infected with candida albicans at 3x10 mg/kg/day; survival increase = 3/6; type: functional; in short: as §1
Mus musculus [35] = experiment: Compound was tested for its ability to enhance nonspecific resistance to expt. fungal infection in mice immunosuppressed with cyclophosphamide and infected with candida albicans at 3x100 mg/kg/day; survival increase = 3/6; type: functional; in short: as §1
Mus musculus [36] = experiment: Compound was tested for its ability to enhance nonspecific resistance to expt. fungal infection in mice immunosuppressed with cyclophosphamide and infected with candida albicans at 3x1 mg/kg/day; survival increase = 2/6; type: functional; in short: as §1
Mus musculus [37] = experiment: Compound was tested for its ability to enhance nonspecific resistance to expt. fungal infection in mice immunosuppressed with cyclophosphamide and infected with candida albicans at 3x30 mg/kg/day; survival increase = 3/6; type: functional; in short: as §1
Mus musculus [38] = experiment: Compound was tested for its ability to enhance nonspecific resistance to expt. fungal infection in mice immunosuppressed with cyclophosphamide and infected with candida albicans at 3x1 mg/kg/day; survival increase = 3/6; type: functional; in short: as §1
Mus musculus [39] = experiment: Compound was tested for its ability to enhance nonspecific resistance to expt. fungal infection in mice immunosuppressed with cyclophosphamide and infected with candida albicans at 3x 0.1 mg/kg/day; survival increase = 3/6; type: functional; in short: as §1

Compound: CC(=O)N[C@@H]1CCCC[C@H]1OCC(=O)N[C@@H](C)C(=O)N[C@H](CCC(=O)O)C(N)=O
- Survival increase (Mus musculus [1]): 0
- Survival increase (Mus musculus [2]): 0
- Survival increase (Mus musculus [3]): 1
- Survival increase (Mus musculus [4]): 0

Compound: CC(=O)N[C@H]1CCCC[C@@H]1OCC(=O)N[C@@H](C)C(=O)N[C@H](CCC(=O)O)C(=O)O
- Survival increase (Mus musculus [5]): 2
- Survival increase (Mus musculus [2]): 0
- Survival increase (Mus musculus [3]): 1
- Survival increase (Mus musculus [6]): 2

Compound: CC(=O)N[C@H]1CCCC[C@@H]1OCC(=O)N[C@@H](C)C(=O)N[C@H](CCC(=O)O)C(N)=O
- Survival increase (Mus musculus [1]): 0
- Survival increase (Mus musculus [7]): 0
- Survival increase (Mus musculus [8]): 1
- Survival increase (Mus musculus [9]): 0

Compound: CC(=O)NC1CCCCC1OCC(=O)N[C@@H](C)C(=O)N[C@H](CCC(=O)O)C(=O)O (stereo partly drawn)
- Macrophage activation (Mus musculus [10]): 1298
- Macrophage activation (Mus musculus [11]): 1494
- Macrophage activation (Mus musculus [12]): 1709
- Macrophage activation (Mus musculus [13]): 237
- Macrophage activation (Mus musculus [14]): 431
- Macrophage activation (Mus musculus [15]): 489
- Amount of [3H]thymidine (Mus musculus [16]): 10780 c.p.m.
- Amount of [3H]thymidine (Mus musculus [17]): 16830 c.p.m.
- Amount of [3H]thymidine (Mus musculus [18]): 25990 c.p.m.
- Number (Mus musculus [19]): 18.42 millions
- Number (Mus musculus [20]): 23.76 millions
- Number (Mus musculus [21]): 20.5 millions
- Number (Mus musculus [22]): 11.7 millions
- Number (Mus musculus [23]): 12.88 millions
- Number (Mus musculus [24]): 9.72 millions
- Number (Mus musculus [25]): 2.58 millions
- Number (Mus musculus [26]): 2.87 millions
- Number (Mus musculus [27]): 0.92 millions
- Number (Mus musculus [28]): 5.66 millions
- Number (Mus musculus [29]): 8.14 millions
- Number (Mus musculus [30]): 9.93 millions

Compound: CCCCCC(=O)NC1CCCCC1OCC(=O)N[C@@H](C)C(=O)N[C@H](CCC(=O)O)C(N)=O (stereo partly drawn)
- Survival increase (Mus musculus [31]): 1
- Survival increase (Mus musculus [2]): 0
- Survival increase (Mus musculus [32]): 1
- Survival increase (Mus musculus [9]): 0

Compound: CC(=O)N[C@@H]1CCCC[C@H]1OCC(=O)N[C@@H](C)C(=O)N[C@H](CCC(=O)O)C(=O)O
- Survival increase (Mus musculus [33]): 2
- Survival increase (Mus musculus [3]): 1
- Survival increase (Mus musculus [34]): 3
- Survival increase (Mus musculus [35]): 3

Compound: C[C@H](NC(=O)C1(C)OC2(C)CCCCC2(C)NC1=O)C(=O)N[C@H](CCC(=O)O)C(=O)O (stereo partly drawn)
- Survival increase (Mus musculus [1]): 0
- Survival increase (Mus musculus [2]): 0
- Survival increase (Mus musculus [6]): 2
- Survival increase (Mus musculus [9]): 0

Compound: CCCCCCCCCCCC(=O)NC1CCCCC1OCC(=O)N[C@@H](C)C(=O)N[C@H](CCC(=O)O)C(N)=O (stereo partly drawn)
- Survival increase (Mus musculus [36]): 2
- Survival increase (Mus musculus [2]): 0
- Survival increase (Mus musculus [34]): 3
- Survival increase (Mus musculus [37]): 3

Compound: CC(C)(N1CC1C#N)N1CC1C(N)=O (stereo not drawn) [AZIMEXON]
- Survival increase (Mus musculus [38]): 3
- Survival increase (Mus musculus [39]): 3
- Survival increase (Mus musculus [34]): 3
- Survival increase (Mus musculus [35]): 3
